Measured values taken from ChEMBL document CHEMBL1123135, “Substituent effects on the bioactivation of 2-(N-hydroxyacetamido)fluorenes by N-arylhydroxamic acid N,O-acyltransferase” (J Med Chem, 1985).

Tests used:
[1] = tested on: Hamster; assay: Rate of methylthio adduct formation catalyzed by partially purified hamster hepatic enzyme per mg protein per 10 min; assay type: ADME; conditions: cricetinae, in vitro
In short: (§1)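 Hamster liver 105000g cytosol AHAT was taken as the 35–50% ammonium sulfate fraction (2–3-fold purified). Incubation (1.0 mL, pH 6.8 sodium phosphate) held 0.8 μmol NAD⁺, 10 μmol N-acetyl-L-[¹⁴C-CH₃]methionine, 1 mg enzyme and 1 μmol hydroxamic acid, for 10 min at 37 °C in air. Ether wash and 90 °C/45 min heating were followed by benzene–alkane extraction and scintillation counting. Heat-denatured enzyme blanks were subtracted; N = 3.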

[2] = Observed log rate of methylthio adduct formation; assay type: ADME; in short: as §1

SMILES	Rate [1] [nmol/mg/10 min]	Log rate [2]
CCCCOc1ccc2c(c1)Cc1cc(N(O)C(C)=O)ccc1-2	0	
CC(=O)N(O)c1ccc2c(c1)Cc1cc(Br)ccc1-2	10.5	1.02
CC(=O)N(O)c1ccc2c(c1)Cc1cc(C#N)ccc1-2	24.9	1.4
CC(=O)N(O)c1ccc2c(c1)Cc1ccccc1-2	7.5	0.87
CC(=O)c1ccc2c(c1)Cc1cc(N(O)C(C)=O)ccc1-2	61	1.79

Now from value to compound:

Rate [1] [nmol/mg/10 min]	Log rate [2]	SMILES
1.2	0.09	COc1ccc2c(c1)Cc1cc(N(O)C(C)=O)ccc1-2
2.4	0.37	CC(=O)N(O)c1ccc2c(c1)Cc1cc(I)ccc1-2
15.2	1.18	CC(=O)N(O)c1ccc2c(c1)Cc1cc(F)ccc1-2
